Measurements: PMC2646117 (Cell host & microbe, 2008)
Read-outs that look alike come from different tables or passages of the source.

Experiments:
PbΔfabI = assay: Ex vivo drug susceptibility assay, P. berghei asexual blood stages; assay type: cell-based; details: Plasmodium berghei
PbfabI^Rec = assay: Ex vivo drug susceptibility assay, P. berghei asexual blood stages; assay type: cell-based; details: Plasmodium berghei
Method in brief: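 Ex vivo growth of P. berghei asexual blood-stage parasites exposed to the test compound was measured by [³H]-hypoxanthine assay. IC50 was calculated by linear regression. Each compound was tested in duplicate on at least two separate occasions.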

ANKA = assay: Ex vivo drug susceptibility assay, P. berghei asexual blood stages; assay type: cell-based; details: Plasmodium berghei
P. falciparum 3D7 = assay type: cell-based; details: Plasmodium falciparum, 3D7, read-out: mean IC50
P. falciparum Dd2 = assay type: cell-based; details: Plasmodium falciparum, DD2, read-out: mean IC50
[1] = test system: P. berghei (KBG-173 line); assay type: in vivo; details: for parasitemia on day 6 post-infection: three days twice-daily divided dose
PffabI(A217V)^Dd2 = assay: Drug susceptibility assay, transgenic line; assay type: cell-based, P. falciparum; details: Plasmodium falciparum
PffabI(WT)^Dd2 = assay: Drug susceptibility assay, transgenic line; assay type: cell-based, P. falciparum; details: Plasmodium falciparum
Dd2^attB = assay: Drug susceptibility assay, parental line; assay type: cell-based, P. falciparum; details: Plasmodium falciparum
PffabI(A217V)^3D7 = assay: Drug susceptibility assay, transgenic line; assay type: cell-based, P. falciparum; details: Plasmodium falciparum
PffabI(WT)^3D7 = assay: Drug susceptibility assay, transgenic line; assay type: cell-based, P. falciparum; details: Plasmodium falciparum
3D7^attB = assay: Drug susceptibility assay, parental line; assay type: cell-based, P. falciparum; details: Plasmodium falciparum
PfΔfabI^1 = assay: Drug susceptibility assay, pffabI knockout clone; assay type: cell-based, P. falciparum; details: Plasmodium falciparum, read-out: IC50 (mean ± SEM)
PfΔfabI^2 = assay: Drug susceptibility assay, pffabI knockout clone; assay type: cell-based, P. falciparum; details: Plasmodium falciparum, read-out: IC50 (mean ± SEM)
P. berghei = details: SC, 3 mg/kg/day, four days; ref Surolia and Surolia, 2001; cited from earlier work
recombinant PfFabI A217V = recombinant PfFabI A217V versus wild type; ref Kapoor et al., 2004; cited from earlier work

Question: With `CCN(CC)CCCC(C)Nc1ccnc2cc(Cl)ccc12` (centres unmarked) [chloroquine] as the compound, how does the IC50 (PbΔfabI) read?
Answer: Its IC50 is 11 ± 0.1 nM.

Question: What about the IC50 (PbfabI^Rec) of the same compound?
Answer: The IC50 was 13 ± 0.6 nM.

Question: And the IC50 (ANKA)?
Answer: Its IC50 is 10.4 ± 0.3 nM.

Question: With `Oc1cc(Cl)ccc1Oc1ccc(Cl)cc1Cl` [triclosan, 5-chloro-2-(2,4-dichlorophenoxy)phenol] as the compound, how does the IC50 (P. falciparum 3D7) read?
Answer: The IC50 was 1800 nM.

Question: What about the “parasitemia at doses above 128 mg/kg/day” value ([1]; PO or SC, doses higher than 128 mg/kg/day) of the same compound?
Answer: The value was “failed to further suppress the parasitemias”.

Question: And the survival times ([1]; PO, 64 mg/kg/day)?
Answer: The survival times was “slight extension in survival times”.

Question: And the “survival rate at day 31” value ([1]; PO, 128 mg/kg/day)?
Answer: The value was 30%.

Question: What about the “parasitemia on day 6 post-infection” value ([1]; PO, 128 mg/kg/day, placebo control 61%) of the same compound?
Answer: The value was 27%.

Question: What about the “survival rate at day 31” value ([1]; PO, 256 mg/kg/day) of the same compound?
Answer: Its value is 30%.

Question: What about the “mortality / overall survival (toxicity)” value ([1]; PO, 512 mg/kg/day) of the same compound?
Answer: Its value is “some early mortality and decreased overall survival rates”.

Question: And the survival ([1]; SC route, 16 to 512 mg/kg/day)?
Answer: Its survival is no more than 50%.

Question: And the “parasitemia on day 6 post-infection” value ([1]; SC, 128 mg/kg/day, placebo control 57%)?
Answer: The value was 13%.

Question: What about the IC90 (PffabI(A217V)^Dd2; DD2, read-out: IC90 (mean±SEM)) of the same compound?
Answer: The IC90 was […].

Question: And the IC50 (PffabI(WT)^Dd2; DD2, read-out: IC50 (mean±SEM))?
Answer: The IC50 was […].

Question: What about the IC50 (Dd2^attB; DD2, read-out: IC50 (mean±SEM)) of the same compound?
Answer: The IC50 was 3.1 ± 0.7 µM.

Question: What about the IC90 (Dd2^attB; DD2, read-out: IC90 (mean±SEM)) of the same compound?
Answer: Its IC90 is 7.2 ± 0.7 µM.

Question: And the IC90 (PffabI(A217V)^3D7; 3D7, read-out: IC90 (mean±SEM))?
Answer: Its IC90 is […].

Question: What about the IC50 (PffabI(WT)^3D7; 3D7, read-out: IC50 (mean±SEM)) of the same compound?
Answer: The IC50 was […].

Question: What about the IC90 (PffabI(WT)^3D7; 3D7, read-out: IC90 (mean±SEM)) of the same compound?
Answer: Its IC90 is […].

Question: What about the IC90 (3D7^attB; 3D7, read-out: IC90 (mean±SEM)) of the same compound?
Answer: Its IC90 is 4.8 ± 0.6 µM.

Question: And the IC50 (PfΔfabI^1)?
Answer: The IC50 was 2200 ± 200 nM.

Question: And the IC50 (PfΔfabI^2)?
Answer: Its IC50 is 2400 ± 300 nM.

Question: What about the IC50 (PbΔfabI; read-out: IC50 (means±SEM)) of the same compound?
Answer: The IC50 was 1400 ± 100 nM.

Question: What about the IC50 (PbfabI^Rec; read-out: IC50 (means±SEM)) of the same compound?
Answer: Its IC50 is 1500 ± 200 nM.

Question: And the IC50 (ANKA; read-out: IC50 (means±SEM))?
Answer: The IC50 was 1200 ± 100 nM.

Question: What about the “suppression of P. berghei parasitemia” value (P. berghei) of the same compound?
Answer: The value was 75%.

Question: And the “decrease in binding affinity conferred by A217V mutation” value (recombinant PfFabI A217V)?
Answer: The value was 7,000 fold.
